Molecular target: PKC rat-brain isozyme mixture
Assay: Protein kinase C isozyme mixture competitive binding assay with
Settings: read-out: Kd of (^3H)PDBu; measured under these assay conditions
Outline: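 Rat-brain PKC isozyme mixture in Tris-HCl pH 7.4 buffer with KCl, CaCl2 and BSA, plus phosphatidylserine vesicles; (3H)PDBu added in DMSO. Triplicate vials incubated at 37 °C for 90 min, then 15 min on ice. Nonspecific binding from an unlabelled analogue at 5 μM assay concentration. Filtered through poly(ethyleneamine)-soaked filters, washed with ice-cold 20 mM Tris pH 7.4, scintillation-counted.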

## CCCC(=O)OC1C(C)C2(O)C(C=C(CO)CC3(O)C(=O)C(C)=CC32)C2C(C)(C)C12OC(=O)CCC (stereo not shown) [(^3H)PDBu, (^3H)phorbol dibutyrate]
  Kd: 1.55 nM

— paper PMC3963460 (Synthesis, 2013)
